PMI act – phosphomannose isomerase (human) activation; P34949; purified human PMI, coupled resazurin fluorescence, 20 min; hits give high values; 1 = vehicle control, 0 substrate-free wells; activation factor at 20 µM; actives 0.005% (n = 190,000);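 active = activation factor of 2 or more at 20 µM, relative to plate controls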
Target sequence (P34949 whole entry, looked up): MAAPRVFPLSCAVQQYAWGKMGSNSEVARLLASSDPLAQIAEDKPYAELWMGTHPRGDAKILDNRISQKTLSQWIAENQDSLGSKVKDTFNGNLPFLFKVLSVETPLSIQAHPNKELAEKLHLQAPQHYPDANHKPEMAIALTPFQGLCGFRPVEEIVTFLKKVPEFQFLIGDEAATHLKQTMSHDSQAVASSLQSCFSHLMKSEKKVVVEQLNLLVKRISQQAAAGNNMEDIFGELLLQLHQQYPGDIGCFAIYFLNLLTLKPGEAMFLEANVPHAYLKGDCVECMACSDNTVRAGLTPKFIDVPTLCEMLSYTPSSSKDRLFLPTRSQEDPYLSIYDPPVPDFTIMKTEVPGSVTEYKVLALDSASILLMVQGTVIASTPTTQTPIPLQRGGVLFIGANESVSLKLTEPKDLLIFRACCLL
L major viab – inhibitors of Leishmania major promastigote growth; Leishmania major promastigotes, resazurin fluorescence viability; inhibition, % at 10 µM; actives 9% (n = 200,000); AID 1063; in the data active = inhibition above about 50%;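 also: promastigotes grown with compound for 44 hours at 28 °C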
bCat KO growth – beta-catenin-lacking colon tumor cell growth suppression; HCT116 beta-catenin knockout viability, CellTiter-Glo, 60 h; hits give low values; actives 1.5% (n = 140,000); viability, % at 10 µM;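 active = viability at or under a set limit, the compound median less 4 SD, cut at about 6% in these data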
PTEN del growth – PTEN-deleted cell growth suppression. HCT116 PTEN-null viability, CellTiter-Glo, 60 h; hits give low values. viability, % at 10 µM. actives 1.2% (n = 140,000). AID 827;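 active = viability at or below a set limit, 4 SD under the median of all tested compounds, cut at about 3.7% in these data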;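 also: PTEN knockout HCT116 line with beta catenin targeted HCT116 as companion control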
PMI act hi M6P – increases human PMI activity with near-saturating mannose 6-phosphate; coupled PMI enzyme assay, resazurin fluorescence, 20 min; hits give high values; 1 = untreated enzyme, 0 = substrate-free blank; activation factor at 20 µM; actives 0.34% (n = 190,000); AID 1216;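 active = activation factor of 2 or more at 20 µM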
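assay system = human phosphomannose isomerase with PGI, G6PDH, diaphorase coupling enzymes | quantity = 15 ng/mL PMI | incubation = enzyme reaction with compound 20 min at room temperature | medium = HEPES pH 7.4 buffer with MgCl2 and Tween-20 | compound dosing = one concentration, 20 µM, in 1% DMSO | measured by = Diaphorase-driven resazurin-to-resorufin fluorescence, excitation 544, emission 590 nm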
Each line names hits and unclear results; the compound was inactive in the other large screens. Shown are actives, neighbours in structure and some others; about 9.6% of the full set was active somewhere.

CCc1cccc2c(C(=O)CCl)c[nH]c12	L major viab 57.6
CN(CCC#N)C(=S)NC(=O)c1ccc(S(=O)(=O)N2CCOCC2)cc1	none (no result: bCat KO growth, PTEN del growth)
CCc1ccc(OCC(=O)N/N=C/c2cc([N+](=O)[O-])ccc2N2CCOCC2)cc1	L major viab 78.2
CCOC(=O)c1c(C(=O)OCC)c(C)n(CCc2ccc(OC)c(OC)c2)c1C	none
CCC(=O)c1cc(F)c(N2CCN(S(=O)(=O)c3ccc(C)cc3)CC2)cc1C	L major viab 69
CCCCCCn1c(=O)c(F)cn(Cc2ccc(OC)c([N+](=O)[O-])c2)c1=O	L major viab 91
COC(=O)c1cnn2c1C(=O)N(Cc1cccs1)CC2	none (no result: bCat KO growth, PTEN del growth)
Cc1onc(-c2c(F)cccc2Cl)c1C(=O)N1CCc2ccccc21	none
CC(CCc1ccccc1)NC(=O)CCCCCNc1nc(=S)[nH]c2ccccc12 (stereo not drawn)	none (no result: bCat KO growth, PTEN del growth)
CCCOc1ccccc1N/C(=N/c1nc(C)cc(C)n1)NC(=O)Nc1ccc(Cl)cc1	none
Cc1ccc(CN2C(=O)CCC2C(=O)NCc2cccnc2)cc1 (stereo not drawn)	none
Cc1ccc(-c2csc(NC(=O)C3CCN(S(=O)(=O)c4cccs4)CC3)n2)cc1	L major viab 76
Fc1ccccc1-c1csc(=Nc2cccnc2)n1CCCn1ccnc1	L major viab 75.8
CNC(=O)Cn1nc(-c2ccc(C)c(S(=O)(=O)N(C)C)c2)c2ccccc2c1=O	none
CC(C)(C)OC(=O)N1CCN(C(=O)[C@H](Cc2ccc(O)cc2)n2cc(CCO)nn2)CC1	none (no result: bCat KO growth, PTEN del growth)
C/C(N)=C(/C#N)C(=O)COC(=O)Cc1coc2ccc3ccccc3c12	none (no result: bCat KO growth, PTEN del growth)
CC(=O)Nc1ccc(S(=O)(=O)NC2(C(F)(F)F)C(=O)Nc3c2c(=O)[nH]c(=O)n3Cc2ccco2)cc1 (stereo not drawn)	none (no result: bCat KO growth, PTEN del growth)
Cc1[nH]nc2c1C(C1CC=CCC1)C(C#N)=C(N)O2 (stereo not drawn)	L major viab 100
COc1cc(/C=C/C(=O)N2CCCc3ccccc32)cc(OC)c1OC	L major viab 50
COC(=O)c1cccc(NS(=O)(=O)c2ccc(OC)c(OC)c2)c1C	none
CC(C)C(=O)c1cc2c(cc1NC(=O)c1ccccc1)OCCO2	L major viab 57
Cc1ccc(NC(=S)NNC(=O)c2ccc(N3CCOCC3)c([N+](=O)[O-])c2)cc1C	none
COc1ccc(/C=C/CN2CCN(Cc3ccc(F)cc3)C(CCO)C2)cc1 (stereo not drawn)	L major viab 68.0 (no result: bCat KO growth, PTEN del growth)
O=C(CSCc1ccccc1)NNC(=S)Nc1cccc(Cl)c1Cl	none
O=C(c1ccc(Cl)cc1)C1CCN(C(=O)NC2CCCCC2)CC1	L major viab 52.3
CN(CC(=O)N1CCCCCC1)S(=O)(=O)c1ccc(F)cc1	none (no result: bCat KO growth, PTEN del growth)
COc1ccc(N2C(=O)CC(NCCNc3ccc([N+](=O)[O-])cn3)C2=O)cc1 (stereo not drawn)	none
O=C1C(Nc2ccccc2)=C/C(=N/S(=O)(=O)c2cccs2)c2ccccc21	L major viab 101, bCat KO growth 2.0, PTEN del growth 1.7
O=C(N/N=C/c1cc([N+](=O)[O-])ccc1O)C1C2CCCCC21 (stereo not drawn)	L major viab 92.2 (no result: bCat KO growth, PTEN del growth)
CCOC(=O)c1ccc(NC(=O)COc2ccccc2CNCCc2ccccc2)cc1	L major viab 101 (no result: bCat KO growth, PTEN del growth)
O=C(N/N=C/c1c[nH]c2ccccc12)c1[nH]c2ccc(Br)cc2c1-c1ccccc1	bCat KO growth 1.3, PTEN del growth 1.2
COc1ccc(-c2csc(NC(=O)c3ccc(S(=O)(=O)N4CCc5ccccc5C4)cc3)n2)c(OC)c1	L major viab 90.5
O=C(CN1CCCCC1)N1c2ccccc2CCc2ccccc21	none
CC(C)C(=O)Nc1cccc(S(=O)(=O)c2cccc(NC(=O)C(C)C)c2)c1	L major viab 66
OC1CCN(C(c2ccc3ncccc3c2)c2nnnn2C2CCCCC2)CC1 (stereo not drawn)	none
Cc1cccc(C)c1N(CC(=O)Nc1cccc(N(C)S(C)(=O)=O)c1)S(C)(=O)=O	L major viab 98
OCCNc1c2ccccc2nc2ccccc12	L major viab 100 (no result: bCat KO growth, PTEN del growth)
Cc1cccc(OCCN2CSC(=S)N(C)C2)c1	L major viab 99.6
N#CCSc1ccc(-c2nc3ccccc3[nH]2)cn1	none (no result: bCat KO growth, PTEN del growth)
CCSc1nc2ccccc2n1C(=O)/C=C/c1ccc(OC)c(OC)c1	bCat KO growth 5.4
CN(C)S(=O)(=O)N1CCC(CO)(CCc2ccccc2)CC1	none (no result: bCat KO growth, PTEN del growth)
CCc1ccccc1OCC(=O)Nc1nc(-c2cccnc2)cs1	L major viab 80.9 (no result: bCat KO growth, PTEN del growth)
COc1ccc(Cl)cc1C(=O)Nn1c(C)nc2ccccc2c1=O	none
COc1ccccc1N1CCN(C(=O)Nc2ccc(F)c(Cl)c2)CC1	none (no result: bCat KO growth, PTEN del growth)
CCCOc1ccc(C2NC(=S)NC(c3ccccc3)=C2C(=O)Nc2ccc(C)cc2)cc1OC (stereo not drawn)	none

High-throughput results: PubChem, several laboratories
